ChEMBL document CHEMBL1156125, “Pentacycle derivatives as cannabinoid CB1 receptor ligands” (Bioorg Med Chem Lett, 2009)

Key:
[1] = target: Cannabinoid receptor 1 (Rattus norvegicus, UniProt P20272); assay: Displacement of [3H]CP-55940 from CB1 receptor in Sprague-Dawley rat cerebellar membrane; design: species or system Cerebellum
Procedure, shortened: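 Pelleted membranes were incubated with 3 nM [3H]CP55,940, 0.5% fatty-acid-free BSA and a range of ligand concentrations for 1 h at 30 °C. Bound ligand was filtered on PEI-soaked GF/B and counted by scintillation; IC50 reported.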

[2] = target: Cannabinoid receptor 2 (Homo sapiens, UniProt P34972); assay: Displacement of [3H]WIN-552122 from human CB2 receptor expressed in CHOK1 cells; format: cell-based, CHO-K1
Sequence of Cannabinoid receptor 2 (P34972 whole entry): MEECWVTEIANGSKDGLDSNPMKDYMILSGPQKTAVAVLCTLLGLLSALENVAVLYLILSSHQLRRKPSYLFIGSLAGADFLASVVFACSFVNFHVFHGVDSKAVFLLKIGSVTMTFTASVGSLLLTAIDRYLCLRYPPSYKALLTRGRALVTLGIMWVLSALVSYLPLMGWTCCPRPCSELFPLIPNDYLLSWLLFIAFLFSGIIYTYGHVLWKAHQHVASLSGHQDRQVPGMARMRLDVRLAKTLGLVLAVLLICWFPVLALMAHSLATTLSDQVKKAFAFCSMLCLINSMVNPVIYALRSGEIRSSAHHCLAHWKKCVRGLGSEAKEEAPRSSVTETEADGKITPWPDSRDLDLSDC
Procedure, shortened: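 Membranes came from CHO K-1 cells transfected with human CB2 and were prepared in TME buffer (pH 7.4) with centrifugation at 48,000g. Competition used 3 nM [3H]WIN55,212-2 in TME with 0.5% fatty-acid-free BSA across a range of ligand concentrations, 1 h at 30 °C.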

[3] = Selectivity ratio of IC50 for human CB2 to IC50 for rat CB1
Procedure, shortened: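 Competitive radioligand binding in TME buffer (50 mM Tris–HCl, 1 mM EDTA, 3 mM MgCl2, pH 7.4) with 0.5% fatty-acid-free BSA, 1 h at 30 °C. rCB1 used male Sprague-Dawley rat cerebellar membranes with 3 nM [3H]CP55,940. hCB2 used membranes from CHO K-1 cells transfected with human CB2, with 3 nM [3H]WIN55,212-2. Bound ligand was filtered and counted by scintillation. Ratio = hCB2 IC50 / rCB1 IC50.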

[4] = target: Cannabinoid receptor 1 (Homo sapiens) (UniProt P21554); assay: Binding affinity to human CB1 receptor expressed in CHO cells by luciferase reporter gene assay
Sequence of Cannabinoid receptor 1 (Homo sapiens) (P21554 whole entry, looked up): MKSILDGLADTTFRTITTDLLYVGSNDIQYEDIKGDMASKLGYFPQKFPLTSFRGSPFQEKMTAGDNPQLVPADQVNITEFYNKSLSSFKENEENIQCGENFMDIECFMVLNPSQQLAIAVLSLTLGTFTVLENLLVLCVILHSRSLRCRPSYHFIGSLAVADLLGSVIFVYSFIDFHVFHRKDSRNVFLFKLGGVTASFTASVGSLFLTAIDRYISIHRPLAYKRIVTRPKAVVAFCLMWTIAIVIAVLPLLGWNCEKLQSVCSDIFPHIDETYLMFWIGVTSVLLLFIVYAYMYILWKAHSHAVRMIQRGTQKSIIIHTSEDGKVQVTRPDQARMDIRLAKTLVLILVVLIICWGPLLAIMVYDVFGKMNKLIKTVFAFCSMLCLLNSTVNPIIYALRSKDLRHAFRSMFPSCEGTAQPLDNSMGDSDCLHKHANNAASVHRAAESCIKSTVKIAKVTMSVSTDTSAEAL

[5] = Cmax in rat at 5 mg/kg, po after 1.3 hrs; format: ADME, organism-based; design: dose 5 mg/kg, route oral; conditions: in vivo
[6] = Oral bioavailability in rat at 5 mg/kg; format: ADME, organism-based; conditions: in vivo
[7] = tested on: Rattus norvegicus; assay: Systemic clearance in rat at 5 mg/kg, po; format: ADME, organism-based; design: dose 5 mg/kg, route oral; conditions: in vivo
[8] = Elimination half life in rat at 5 mg/kg, po; format: ADME, organism-based; design: dose 5 mg/kg, route oral; conditions: in vivo, read-out: beta t1/2 (converted)

Sequence of Cannabinoid receptor 1 (P20272 whole entry): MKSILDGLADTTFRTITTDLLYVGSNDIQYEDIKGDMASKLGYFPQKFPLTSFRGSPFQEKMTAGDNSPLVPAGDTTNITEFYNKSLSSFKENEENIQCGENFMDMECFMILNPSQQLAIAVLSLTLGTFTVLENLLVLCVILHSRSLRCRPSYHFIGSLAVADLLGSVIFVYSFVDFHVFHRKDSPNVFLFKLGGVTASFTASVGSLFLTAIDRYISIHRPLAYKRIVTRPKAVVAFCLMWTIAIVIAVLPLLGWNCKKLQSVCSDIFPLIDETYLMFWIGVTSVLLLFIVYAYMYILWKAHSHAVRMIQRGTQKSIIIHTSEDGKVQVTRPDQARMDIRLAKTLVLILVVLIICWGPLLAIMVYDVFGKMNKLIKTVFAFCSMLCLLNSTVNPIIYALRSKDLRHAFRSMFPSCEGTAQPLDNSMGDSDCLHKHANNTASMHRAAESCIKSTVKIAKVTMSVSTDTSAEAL

| IC50 [1] [nM] | Compound | other results |
| --- | --- | --- |
| 3.23 | Cc1nnc(-c2c(-c3nnc(C4(c5ccc(Cl)cc5)CC4)s3)nn(-c3ccc(Cl)cc3Cl)c2-c2ccc(Cl)cc2)o1 | – |
| 4.93 | Cc1nnc(-c2c(-c3nnc(C(C)(C)C)s3)nn(-c3ccc(Cl)cc3Cl)c2-c2ccc(Br)cc2)o1 | – |
| 3.93 | Cc1nnc(-c2c(-c3nnc(C4(c5ccc(Cl)cc5)CC4)o3)nn(-c3ccc(Cl)cc3Cl)c2-c2ccc(Cl)cc2)o1 | – |
| 4.7 | Cc1nnc(-c2c(-c3nnc(C4(C(F)(F)F)CC4)o3)nn(-c3ccc(Cl)cc3Cl)c2-c2ccc(Br)cc2)o1 | – |
| 10.3 | Cc1nnc(-c2c(-c3nnc(C4(c5ccc(Cl)cc5)CC4)o3)nn(-c3ccc(Cl)cc3Cl)c2-c2ccc(Cl)cc2)s1 | – |
| 3.69 | Cc1nnc(-c2c(-c3nnc(C(C)(C)C)o3)nn(-c3ccc(Cl)cc3Cl)c2-c2ccc(Br)cc2)s1 | – |
| 7.39 | Cc1nnc(-c2c(-c3nnc(C4(C(F)(F)F)CC4)s3)nn(-c3ccc(Cl)cc3Cl)c2-c2ccc(Cl)cc2)s1 | – |
| 2.56 | Cc1nnc(-c2c(-c3nnc(C(C)(C)C)o3)nn(-c3ccc(Cl)cc3Cl)c2-c2ccc(Br)cc2)o1 | IC50 [2]: 414 nM; Ratio IC50 [3]: 162 |
| 3.03 | Cc1nnc(-c2c(-c3nnc(C4(c5ccc(Cl)cc5)CC4)s3)nn(-c3ccc(Cl)cc3Cl)c2-c2ccc(Cl)cc2)s1 | – |
| 4.14 | Cc1nnc(-c2c(-c3nnc(C4(C(F)(F)F)CC4)o3)nn(-c3ccc(Cl)cc3Cl)c2-c2ccc(Cl)cc2)s1 | – |
| 2.56 | Cc1nnc(-c2c(-c3nnc(C(C)(C)C)s3)nn(-c3ccc(Cl)cc3Cl)c2-c2ccc(Br)cc2)s1 | IC50 [2]: 427 nM; Ratio IC50 [3]: 167 |
| 3.7 | Cc1nnc(-c2c(-c3nnc(C4(c5ccc(Cl)cc5)CC4)s3)nn(-c3ccc(Cl)cc3Cl)c2-c2ccc(Br)cc2)s1 | IC50 [2]: > 10000 nM; Ratio IC50 [3]: > 2700 |
| 2.83 | Cc1nnc(-c2c(-c3nnc(C(C)(C)C)o3)nn(-c3ccc(Cl)cc3Cl)c2-c2ccc(Cl)cc2)s1 | – |
| 2.13 | Cc1nnc(-c2c(-c3nnc(C4(c5ccc(Cl)cc5)CC4)o3)nn(-c3ccc(Cl)cc3Cl)c2-c2ccc(Br)cc2)s1 | – |
| 4.44 | Cc1nnc(-c2c(-c3nnc(C4(c5ccc(Cl)cc5)CC4)s3)nn(-c3ccc(Cl)cc3Cl)c2-c2ccc(Br)cc2)o1 | – |
| 1.72 | Cc1nnc(-c2c(-c3nnc(C4(C(F)(F)F)CC4)o3)nn(-c3ccc(Cl)cc3Cl)c2-c2ccc(Br)cc2)s1 | IC50 [4]: 38.5 nM; IC50 [2]: 245 nM; Cmax [5]: 30 ng/mL; bioavailability [6]: 7.2%; clearance [7]: 12.6 mL/min/kg; Ratio IC50 [3]: 142; half-life [8]: 18.4 h |
| 14.7 | Cc1nnc(-c2c(-c3nnc(C4(C(F)(F)F)CC4)o3)nn(-c3ccc(Cl)cc3Cl)c2-c2ccc(Cl)cc2)o1 | – |
| 4.91 | Cc1nnc(-c2c(-c3nnc(C4(c5ccc(Cl)cc5)CC4)o3)nn(-c3ccc(Cl)cc3Cl)c2-c2ccc(Br)cc2)o1 | – |
| 6.47 | Cc1nnc(-c2c(-c3nnc(C(C)(C)C)o3)nn(-c3ccc(Cl)cc3Cl)c2-c2ccc(Cl)cc2)o1 | – |
| 4.86 | Cc1nnc(-c2c(-c3nnc(C4(C(F)(F)F)CC4)s3)nn(-c3ccc(Cl)cc3Cl)c2-c2ccc(Br)cc2)o1 | – |
| 26.9 | Cc1nnc(-c2c(-c3nnc(C4(C(F)(F)F)CC4)s3)nn(-c3ccc(Cl)cc3Cl)c2-c2ccc(Cl)cc2)o1 | – |

| Compound | IC50 [1] [nM] | other results |
| --- | --- | --- |
| Cc1nnc(-c2c(-c3nnc(C4(C(F)(F)F)CC4)s3)nn(-c3ccc(Cl)cc3Cl)c2-c2ccc(Br)cc2)s1 | 4.21 | – |
